This is an account of results in ChEMBL document CHEMBL1121485, “Antiestrogens. Synthesis and evaluation of mammary tumor inhibiting activity of 1,1,2,2-tetraalkyl-1,2 -diphenylethanes” (1980).

In experiment [1] the target is T1, Estrogen receptor (Mus musculus) (UniProt O08537+P19785). Kind of experiment: Uterotrophic effect in mice as uterus dry weight(mg) compared to body weight(g) at 0 ug/day dose. It counts as functional, tissue-based. In a few lines: (§1)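 Mice aged 20 days at start, dosed sc once daily for 3 days (0.1 mL injections, arachis oil vehicle); vehicle-only control group. Killed 24 h after last dose; body weight recorded; uteri fixed in Bouin's solution 12 h, trimmed of connective tissue, washed with saturated alcoholic LiCl, dried 100 °C for 24 h, then weighed.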
T1 sequence (O08537 whole entry, looked up): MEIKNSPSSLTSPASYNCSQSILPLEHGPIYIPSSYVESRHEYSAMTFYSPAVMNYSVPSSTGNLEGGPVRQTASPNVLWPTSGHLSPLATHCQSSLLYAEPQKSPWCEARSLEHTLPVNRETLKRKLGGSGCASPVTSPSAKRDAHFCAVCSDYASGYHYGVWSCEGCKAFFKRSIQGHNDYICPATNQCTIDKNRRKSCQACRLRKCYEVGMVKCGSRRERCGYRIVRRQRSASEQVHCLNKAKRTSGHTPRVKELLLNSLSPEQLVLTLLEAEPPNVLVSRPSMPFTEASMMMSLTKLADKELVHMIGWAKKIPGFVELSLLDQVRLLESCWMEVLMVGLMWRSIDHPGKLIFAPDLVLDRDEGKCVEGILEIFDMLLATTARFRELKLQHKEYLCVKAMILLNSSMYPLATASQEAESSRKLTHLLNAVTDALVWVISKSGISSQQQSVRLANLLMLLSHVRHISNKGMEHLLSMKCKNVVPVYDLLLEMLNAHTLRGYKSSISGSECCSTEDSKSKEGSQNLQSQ
T1 sequence (P19785 whole entry, looked up): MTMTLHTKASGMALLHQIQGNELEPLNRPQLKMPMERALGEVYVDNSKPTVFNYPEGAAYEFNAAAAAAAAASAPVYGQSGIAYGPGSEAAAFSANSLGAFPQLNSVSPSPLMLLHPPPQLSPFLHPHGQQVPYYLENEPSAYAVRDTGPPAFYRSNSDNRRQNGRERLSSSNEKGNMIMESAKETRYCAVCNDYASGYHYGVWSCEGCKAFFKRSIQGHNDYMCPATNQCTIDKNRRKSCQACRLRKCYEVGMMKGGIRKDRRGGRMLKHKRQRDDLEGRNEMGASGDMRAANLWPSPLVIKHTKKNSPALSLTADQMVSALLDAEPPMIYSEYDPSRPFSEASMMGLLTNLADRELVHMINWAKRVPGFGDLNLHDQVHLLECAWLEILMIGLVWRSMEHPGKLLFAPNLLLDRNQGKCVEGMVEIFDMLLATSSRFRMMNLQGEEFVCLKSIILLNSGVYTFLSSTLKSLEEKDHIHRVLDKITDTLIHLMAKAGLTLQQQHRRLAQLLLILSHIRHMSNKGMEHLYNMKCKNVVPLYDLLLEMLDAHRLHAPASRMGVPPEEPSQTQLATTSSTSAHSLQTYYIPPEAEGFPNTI

The target in experiment [2] is T2, Estrogen receptor (Bos taurus) (UniProt Q9XSB5+P49884). Kind of experiment: Ratio of association constants for estradiol and compound in estrogen receptor binding assay. The class given is protein assay.
The target of experiment [3] is T1, Estrogen receptor (Mus musculus). In words: Anti-uterotrophic effect in mice as uterus dry weight(mg) compared to body weight(g) at 25 ug/day dose. It counts as functional, tissue-based. In a few lines:
as §1

The target is the same in experiment [4]. In words: Uterotrophic effect in mice as uterus dry weight(mg) compared to body weight(g) at 100 ug/day dose. The class given is functional, tissue-based. In a few lines:
as §1

The target is the same in experiment [5]. Kind of experiment: Anti-uterotrophic effect in mice as uterus dry weight(mg) compared to body weight(g) at 50 ug/day dose. The class given is functional, tissue-based. In a few lines: as §1
Experiment [6] addresses T2, Estrogen receptor (Bos taurus). In words: Relative binding affinity for Estrogen receptor compared to 17-beta-estradiol. The class given is protein assay.
The target of experiment [7] is T1, Estrogen receptor (Mus musculus). Kind of experiment: Anti-uterotrophic effect in mice as uterus dry weight(mg) compared to body weight(g) at 5 ug/day dose. The class given is functional, tissue-based. The procedure, abridged:
as §1

The target in experiment [8] is T2, Estrogen receptor (Bos taurus). Kind of experiment: Association constant for Estrogen receptor. The class given is protein assay.
The species named for experiment [9] is Mus musculus. Kind of experiment: Inhibition of estrone-stimulated uterine growth in mice at 50 ug.
The species entered for experiment [10] is Mus musculus. In words: Inhibition of estrone-stimulated uterine growth in mice at 100 ug.
In experiment [11] the target is T1, Estrogen receptor (Mus musculus). In words: Uterotrophic effect in mice as uterus dry weight(mg) compared to body weight(g) at 5 ug/day dose. It counts as functional, tissue-based. The procedure, abridged:
as §1

The target is the same in experiment [12]. In words: Uterotrophic effect in mice as uterus dry weight(mg) compared to body weight(g) at 500 ug/day dose. It counts as functional, tissue-based. In a few lines: as §1
For experiment [13], the species on record is Mus musculus. Kind of experiment: Inhibition of estrone-stimulated uterine growth in mice at 25 ug.
Experiment [14] addresses T1, Estrogen receptor (Mus musculus). In words: Anti-uterotrophic effect in mice as uterus dry weight(mg) compared to body weight(g) at 100 ug/day dose. It counts as functional, tissue-based. In a few lines: as §1
Experiment [15] shares this target. In words: Anti-uterotrophic effect in mice as uterus dry weight(mg) compared to body weight(g) at 0 ug/day dose. It counts as functional, tissue-based. The procedure, abridged:
as §1

The target is the same in experiment [16]. Kind of experiment: Uterotrophic effect in mice as uterus dry weight(mg) compared to body weight(g) at 25 ug/day dose. The class given is functional, tissue-based. The procedure, abridged:
as §1

The species entered for experiment [17] is Mus musculus. In words: Inhibition of estrone-stimulated uterine growth in mice at 5 ug.

What is called Inhibition is the relative decrease from the control value, in per cent. With `CC(C)(c1ccc(O)c(O)c1)C(C)(C)c1ccc(O)c(O)c1`, the Effect in [1] came out at 9.6; in experiment [3], 35; in [4], 10; in experiment [5] it was 32.8; in experiment [7], 38.6; in experiment [11], 9.7. In addition, the Effect in experiment [12] came out at 12.5; in experiment [14], 28.4; in experiment [15] it was 15.7; in experiment [16] it was 8.9. Also, the RAC in [2] turned out to be 0.0056. Besides, the RA in [6] was 0.006. Further, in experiment [8], the Ka is 4e+07 M⁻¹. In addition, the Inhibition in the experiment filed under Mus musculus [9] was 30.4%; in the experiment filed under Mus musculus [10], 45.5%; in the experiment listed under Mus musculus [13], 21.5%; in the experiment listed under Mus musculus [17], 6.8%.
